Measured values as given in ChEMBL document CHEMBL1137077, “Design, synthesis, anti-HIV activities, and metabolic stabilities of alkenyldiarylmethane (ADAM) non-nucleoside reverse transcriptase inhibitors” (J Med Chem, 2004).

Test system: MT4
Assay: Effective concentration required to inhibit cytopathicity of HIV-2(ROD) in MT-4 cells
Type: functional, cell-based
Conditions: Homo sapiens; call rule not given here
How it was run: (§1)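 MT-4 cells resuspended at 6 × 10⁵ cells/mL and infected with HIV-1 IIIB or HIV-2 ROD at 100–300 CCID₅₀, with compound added at infection. Serial 5-fold dilutions were run in triplicate. After 5 days, viability was read by MTT reduction at 540 and 690 nm using the median OD of three wells. EC₅₀ is the concentration giving 50% protection from viral cytopathic effect.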

| Structure (SMILES) | EC50 [µM] |
| --- | --- |
| COC(=O)CCCC=C(c1cc(Cl)c(OC)c(C(=O)OC)c1)c1cc(Cl)c(OC)c(C(=O)OC)c1 | 25 |
| COC(=O)c1cc(C(=CCCCc2ccccc2)c2cc(Br)c(OC)c(C(=O)OC)c2)cc(Br)c1OC | 29.3 |
| C=CCCCC=C(c1cc(Cl)c(OC)c(C(=O)OC)c1)c1cc(Cl)c(OC)c(C(=O)OC)c1 | 26.4 |
| COC(=O)c1cc(C(=CCCCc2ccccc2)c2cc(Cl)c(OC)c(C(=O)OC)c2)cc(Cl)c1OC | 113 |

Test system: Human immunodeficiency virus 2
Assay: Effective concentration required to inhibit cytopathicity of HIV-2(ROD) in MT-4 cells.
Type: functional, organism-based
Conditions: mt4
How it was run: as §1

| Structure (SMILES) | EC50 |
| --- | --- |
| COC(=O)CCCC=C(c1cc(Cl)c(OC)c(C(=O)SC)c1)c1cc(Cl)c(OC)c(C(=O)SC)c1 | Not Active |
| COC(=O)CCCC(CCCC(=O)OC)=C(c1cc(Br)c(OC)c(C(=O)OC)c1)c1cc(Br)c(OC)c(C(=O)OC)c1 | Not Active |
| CCOc1c(C)cc(C(=CCCCC(=O)OC)c2cc(C)c(OCC)c(C(=O)OC)c2)cc1C(=O)OC | Not Active |
| COC(=O)CCC/C=C(\c1cc(C)c(OC)c(C(=O)OC)c1)c1cc(Cl)c(OC)c(C(=O)OC)c1 | Not Active |
| CCCOc1c(C)cc(C(=CCCCC(=O)OC)c2cc(C)c(OCCC)c(C(=O)OC)c2)cc1C(=O)OC | Not Active |
| CCCOC(=O)CCCC=C(c1cc(Br)c(OC)c(C(=O)OC)c1)c1cc(Br)c(OC)c(C(=O)OC)c1 | Not Active |
| COc1c(Cl)cc(C(=CCCCCO)c2cc(Cl)c(OC)c(CO)c2)cc1CO | Not Active |
| COC(=S)CCCC=C(c1cc(Cl)c(OC)c(C(=S)OC)c1)c1cc(Cl)c(OC)c(C(=S)OC)c1 | Not Active |
| COC(=O)c1cc(C(=CCCCC(=O)OC(C)C)c2cc(C)c(OC)c(C(=O)OC)c2)cc(C)c1OC | Not Active |
| COCCCCC=C(c1cc(Br)c(OC)c(C(=O)OC)c1)c1cc(Br)c(OC)c(C(=O)OC)c1 | Not Active |
| COC(=O)CCCC=C(c1ccc(OC)cc1OC)c1ccc(OC)cc1OC | Not Active |
| COC(=O)CCC/C=C(\c1ccc(OC)c(OC)c1)c1cc(Cl)c(OC)c(C(=O)OC)c1 | Not Active |

Test system: MT4
Assay: Evaluated for the ability to inhibit cytopathicity of HIV-1(IIIB) in MT-4 cells
Type: functional, cell-based
Conditions: Homo sapiens
How it was run: as §1

| Structure (SMILES) | EC50 [µM] |
| --- | --- |
| COCCCCC=C(c1cc(Br)c(OC)c(C(=O)OC)c1)c1cc(Br)c(OC)c(C(=O)OC)c1 | 2.8 |

Test system: MT4
Assay: Effective concentration required to inhibit cytopathicity of HIV-1(IIIB) in MT-4 cells; Not active
Type: functional, cell-based, Homo sapiens
Conditions: not given
How it was run: as §1

| Structure (SMILES) | EC50 |
| --- | --- |
| COC(=O)CCCC(CCCC(=O)OC)=C(c1cc(Br)c(OC)c(C(=O)OC)c1)c1cc(Br)c(OC)c(C(=O)OC)c1 | Not Active |
| CCCOc1c(C)cc(C(=CCCCC(=O)OC)c2cc(C)c(OCCC)c(C(=O)OC)c2)cc1C(=O)OC | Not Active |
| COc1c(Cl)cc(C(=CCCCCO)c2cc(Cl)c(OC)c(CO)c2)cc1CO | Not Active |
| COC(=O)CCCC=C(c1ccc(OC)cc1OC)c1ccc(OC)cc1OC | Not Active |
| COC(=O)CCC/C=C(\c1ccc(OC)c(OC)c1)c1cc(Cl)c(OC)c(C(=O)OC)c1 | Not Active |

Test system: MT4
Assay: Evaluated for cytotoxicity in mock-infected MT-4 cells
Type: functional
Conditions: Homo sapiens
How it was run: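 Exponentially growing MT-4 cells were resuspended at 6 × 10⁵ cells/mL in mock-infected wells alongside infected wells, with serial 5-fold compound dilutions run in triplicate. MTT viability was read after 5 days at 540 and 690 nm using the median OD of three wells. CC₅₀ is the concentration reducing OD₅₄₀ of mock-infected controls by 50%.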

| Structure (SMILES) | CC50 [µM] |
| --- | --- |
| COC(=O)CCCC=C(c1cc(Cl)c(OC)c(C(=O)SC)c1)c1cc(Cl)c(OC)c(C(=O)SC)c1 | > 224 |
| COC(=O)CCCC(CCCC(=O)OC)=C(c1cc(Br)c(OC)c(C(=O)OC)c1)c1cc(Br)c(OC)c(C(=O)OC)c1 | 78.1 |
| CCOc1c(C)cc(C(=CCCCC(=O)OC)c2cc(C)c(OCC)c(C(=O)OC)c2)cc1C(=O)OC | 73 |
| COC(=O)CCC/C=C(\c1cc(C)c(OC)c(C(=O)OC)c1)c1cc(Cl)c(OC)c(C(=O)OC)c1 | 19.1 |
| CCCOc1c(C)cc(C(=CCCCC(=O)OC)c2cc(C)c(OCCC)c(C(=O)OC)c2)cc1C(=O)OC | > 231 |
| CCCOC(=O)CCCC=C(c1cc(Br)c(OC)c(C(=O)OC)c1)c1cc(Br)c(OC)c(C(=O)OC)c1 | 114 |
| COc1c(Cl)cc(C(=CCCCCO)c2cc(Cl)c(OC)c(CO)c2)cc1CO | 30.7 |
| COC(=S)CCCC=C(c1cc(Cl)c(OC)c(C(=S)OC)c1)c1cc(Cl)c(OC)c(C(=S)OC)c1 | > 218 |
| COC(=O)c1cc(C(=CCCCC(=O)OC(C)C)c2cc(C)c(OC)c(C(=O)OC)c2)cc(C)c1OC | 59.5 |
| COCCCCC=C(c1cc(Br)c(OC)c(C(=O)OC)c1)c1cc(Br)c(OC)c(C(=O)OC)c1 | 28.6 |
| COC(=O)CCCC=C(c1ccc(OC)cc1OC)c1ccc(OC)cc1OC | 5.9 |
| COC(=O)CCC/C=C(\c1ccc(OC)c(OC)c1)c1cc(Cl)c(OC)c(C(=O)OC)c1 | 8.7 |
| COC(=O)CCCC=C(c1cc(Cl)c(OC)c(C(=O)OC)c1)c1cc(Cl)c(OC)c(C(=O)OC)c1 | 160 |
| COC(=O)c1cc(C(=CCCCc2ccccc2)c2cc(Br)c(OC)c(C(=O)OC)c2)cc(Br)c1OC | > 198 |
| C=CCCCC=C(c1cc(Cl)c(OC)c(C(=O)OC)c1)c1cc(Cl)c(OC)c(C(=O)OC)c1 | > 253 |
| COC(=O)c1cc(C(=CCCCc2ccccc2)c2cc(Cl)c(OC)c(C(=O)OC)c2)cc(Cl)c1OC | > 230 |

Test system: not listed separately
Assay: Half-life in rat plasma
Type: ADME
Conditions: not given

| Structure (SMILES) | half-life [min] |
| --- | --- |
| COC(=O)CCCC=C(c1cc(Cl)c(OC)c(C(=O)SC)c1)c1cc(Cl)c(OC)c(C(=O)SC)c1 | 55.3 |
| CCOc1c(C)cc(C(=CCCCC(=O)OC)c2cc(C)c(OCC)c(C(=O)OC)c2)cc1C(=O)OC | 9 |
| COC(=O)CCC/C=C(\c1cc(C)c(OC)c(C(=O)OC)c1)c1cc(Cl)c(OC)c(C(=O)OC)c1 | 9 |
| CCCOC(=O)CCCC=C(c1cc(Br)c(OC)c(C(=O)OC)c1)c1cc(Br)c(OC)c(C(=O)OC)c1 | 3.4 |
| COC(=O)c1cc(C(=CCCCC(=O)OC(C)C)c2cc(C)c(OC)c(C(=O)OC)c2)cc(C)c1OC | 1.7 |
| COCCCCC=C(c1cc(Br)c(OC)c(C(=O)OC)c1)c1cc(Br)c(OC)c(C(=O)OC)c1 | 35.1 |
| COC(=O)CCCC=C(c1ccc(OC)cc1OC)c1ccc(OC)cc1OC | 2.6 |
| COC(=O)CCCC=C(c1cc(Cl)c(OC)c(C(=O)OC)c1)c1cc(Cl)c(OC)c(C(=O)OC)c1 | 5.8 |
| COC(=O)c1cc(C(=CCCCc2ccccc2)c2cc(Br)c(OC)c(C(=O)OC)c2)cc(Br)c1OC | 55 |
| C=CCCCC=C(c1cc(Cl)c(OC)c(C(=O)OC)c1)c1cc(Cl)c(OC)c(C(=O)OC)c1 | 39.3 |
| COC(=O)c1cc(C(=CCCCc2ccccc2)c2cc(Cl)c(OC)c(C(=O)OC)c2)cc(Cl)c1OC | 76.6 |

Test system: Human immunodeficiency virus 1
Assay: Effective concentration required to inhibit cytopathicity of HIV-1(IIIB) in MT-4 cells
Type: functional, organism-based
Conditions: Human immunodeficiency virus 1, MT4
How it was run: as §1

| Structure (SMILES) | EC50 [µM] |
| --- | --- |
| COC(=O)CCCC=C(c1cc(Cl)c(OC)c(C(=O)SC)c1)c1cc(Cl)c(OC)c(C(=O)SC)c1 | 1.8 |
| CCOc1c(C)cc(C(=CCCCC(=O)OC)c2cc(C)c(OCC)c(C(=O)OC)c2)cc1C(=O)OC | 3.7 |
| COC(=O)CCC/C=C(\c1cc(C)c(OC)c(C(=O)OC)c1)c1cc(Cl)c(OC)c(C(=O)OC)c1 | 0.8 |
| CCCOC(=O)CCCC=C(c1cc(Br)c(OC)c(C(=O)OC)c1)c1cc(Br)c(OC)c(C(=O)OC)c1 | 2.2 |
| COC(=S)CCCC=C(c1cc(Cl)c(OC)c(C(=S)OC)c1)c1cc(Cl)c(OC)c(C(=S)OC)c1 | 35.4 |
| COC(=O)c1cc(C(=CCCCC(=O)OC(C)C)c2cc(C)c(OC)c(C(=O)OC)c2)cc(C)c1OC | 3.5 |
| COC(=O)CCCC=C(c1cc(Cl)c(OC)c(C(=O)OC)c1)c1cc(Cl)c(OC)c(C(=O)OC)c1 | 0.6 |
| COC(=O)c1cc(C(=CCCCc2ccccc2)c2cc(Br)c(OC)c(C(=O)OC)c2)cc(Br)c1OC | 2.6 |
| C=CCCCC=C(c1cc(Cl)c(OC)c(C(=O)OC)c1)c1cc(Cl)c(OC)c(C(=O)OC)c1 | 3.7 |
| COC(=O)c1cc(C(=CCCCc2ccccc2)c2cc(Cl)c(OC)c(C(=O)OC)c2)cc(Cl)c1OC | 13.2 |
